ERa SRC1 pot = enhancers of ERα–SRC-1 coactivator binding, primary screen, biochemical, TR-FRET, ERα LBD, low estradiol; AID 639, 2007; coactivator binding (% of control), % at 25.6 µM; Estrogen receptor (Homo sapiens), P03372; 86,000 tested, 1.3% active; TR-FRET ERalpha-LBD/SRC-Cy5 coactivator binding, 2 h; 100 = basal binding, no effect; in the data active = activity above about 200%;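 also: binding measured in presence of low estradiol as agonist stimulus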
sEH activator = soluble epoxide hydrolase activators, primary screen, biochemical, human sEH; 91,000 tested, 0.04% active; activation, % at 2 µM; purified human sEH enzymatic activity, activator screen; AID 717, 2007; in the data active = activation above about 37%
sEH inh = soluble epoxide hydrolase inhibitors, primary screen, biochemical, human sEH. Bifunctional epoxide hydrolase 2 (Homo sapiens), P34913. recombinant human sEH enzymatic activity assay. inhibition, % at 2 µM. 91,000 tested, 0.34% active. AID 707, 2007; in the data active = inhibition above about 80%
Rev-RRE block = HIV-1 Rev-RRE binding inhibitors, primary screen, biochemical, FRET, protein-RNA interaction | P05866 | Rev peptide-RRE RNA binding | inhibition, % at 8 µM | 97,000 tested, 0.79% active;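 active = inhibition above the screen-wide mean plus 3 SD, cut at about 35% in these data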
Target sequence (P05866 whole entry, looked up): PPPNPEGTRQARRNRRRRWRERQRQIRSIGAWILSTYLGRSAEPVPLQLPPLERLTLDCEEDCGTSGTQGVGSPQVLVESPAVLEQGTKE
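Test system: Cy5-tagged RRE RNA duplex with fluorescein-tagged Rev peptide; Probe or stimulus: labelled Rev peptide; Schedule: 5 min preincubation and 15 min binding, 25 °C; Signal: FRET fluorescence readout; Evaluation: % inhibition from 671/540 nm acceptor-to-donor ratio, scaled between controls; Control set: DMSO and neomycin B.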
ERb SRC1 inh = inhibitors of ERβ-SRC1 coactivator interaction, primary screen, biochemical, TR-FRET, ERβ LBD, SRC-1 peptide | inhibition, % at 25.6 µM | Estrogen receptor beta (Homo sapiens), Q92731 | 86,000 tested, 1.3% active | TR-FRET ER-beta LBD / SRC1-Cy5 peptide binding; receptor agonist-loaded with 1 µM estradiol;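 active = compounds whose percent inhibition of the receptor-coactivator binding signal exceeds about 50% in the single-dose screen, limit read from the data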
Target sequence (Q92731 whole entry, looked up, the tested form may be a part): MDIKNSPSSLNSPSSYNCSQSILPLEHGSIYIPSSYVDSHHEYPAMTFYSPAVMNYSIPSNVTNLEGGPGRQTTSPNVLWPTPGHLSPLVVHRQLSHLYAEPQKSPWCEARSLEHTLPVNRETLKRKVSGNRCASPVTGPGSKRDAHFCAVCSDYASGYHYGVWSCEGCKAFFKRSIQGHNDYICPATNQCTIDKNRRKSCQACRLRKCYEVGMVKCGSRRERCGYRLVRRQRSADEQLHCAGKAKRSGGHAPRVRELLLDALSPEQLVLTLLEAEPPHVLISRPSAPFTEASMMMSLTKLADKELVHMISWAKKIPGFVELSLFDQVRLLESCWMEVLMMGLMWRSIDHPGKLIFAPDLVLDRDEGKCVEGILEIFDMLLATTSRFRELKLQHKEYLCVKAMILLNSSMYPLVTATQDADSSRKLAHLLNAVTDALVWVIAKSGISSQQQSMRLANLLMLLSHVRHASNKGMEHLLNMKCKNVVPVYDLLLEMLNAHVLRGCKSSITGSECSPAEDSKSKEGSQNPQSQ
ERa coact inh = ERα–SRC-1 coactivator interaction inhibitors, primary screen, biochemical, TR-FRET, ERα LBD, estradiol-bound; TR-FRET ER-alpha LBD / SRC-1 peptide; inhibition, % at 25.6 µM; 86,000 tested, 1.7% active; AID 629, 2007; in the data active = inhibition above about 50%
Each line names hits and unclear results; the compound was inactive in the other large screens; [ ] = remark or other dose. Sampled rows, rich in hits. Any-hit rate of the full collection: about 3.5%.

Cn1c(CC(=O)Nc2ccc(Cl)c(Cl)c2)nnc1SCC(=O)N1CCN(c2ccccc2)CC1	ERa coact inh 72[fluorescence artefact?]
CN1CCN(S(=O)(=O)c2ccc(NC(=O)Cc3cccs3)cc2)CC1	none
CC(C)(C)c1cnnn1-c1ccc(NC(=O)c2ccc(Br)o2)cc1	none
N#Cc1cc(Sc2ccccn2)c(Sc2ccccn2)cc1C#N	ERa SRC1 pot 213
COc1ccc(CC(=O)N2CC(C)CC(C)C2)cc1OC (configuration not stated)	ERb SRC1 inh 84[fluorescence artefact?]
O=C(c1cc(-c2cccs2)nc2ccccc12)N1CCN(S(=O)(=O)c2ccccc2)CC1	ERa SRC1 pot 201[fluorescence artefact?]
O=C(CCN1C(=O)c2ccccc2C1=O)Nc1ccc(F)cc1	ERa coact inh 85[fluorescence artefact?]
C/C(N)=C(/C#N)C(=O)CSc1nnc(SCc2ccc(Cl)cc2)s1	none
Nc1nnc(Cc2ccccc2)s1	none
Cc1ccc2[nH]c3c(=O)n(CCC4=CCCCC4)cnc3c2c1	ERa SRC1 pot 335[fluorescence artefact?]
Cc1cc2cc(CNC(=O)c3ccc(Br)o3)ccc2n1C	ERa coact inh 74.0[fluorescence artefact?] (no result: sEH activator, sEH inh, Rev-RRE block)
N#Cc1sc2nc(-c3ccccc3)cc(-c3ccco3)c2c1N	Rev-RRE block 37.0, ERb SRC1 inh 76.2[fluorescence artefact?], ERa coact inh 88.5[fluorescence artefact?]
CC1(C)CC(=O)c2cnc(NCC3CCCO3)nc2C1 (configuration not stated)	ERa coact inh 55
COc1ccc(C2C=C(c3ccccc3)Nc3ncnn32)cc1 (configuration not stated)	Rev-RRE block 45, ERb SRC1 inh 86[fluorescence artefact?]
c1ccc2c(c1)OCC(c1nnc3sc(-c4cnccn4)nn13)O2 (configuration not stated)	ERb SRC1 inh 82[fluorescence artefact?], ERa coact inh 92[fluorescence artefact?]
O=C(Nc1cccc(-c2cc3ccccc3oc2=O)c1)c1ccc(Br)o1	none
Cc1ccc(S(=O)(=O)Cc2ccc(C(=O)N3CCN(Cc4ccccc4)CC3)o2)cc1	ERb SRC1 inh 58, ERa coact inh 61[fluorescence artefact?] (no result: sEH activator, sEH inh, Rev-RRE block)
CCOC(=O)N1CCC(N2Cc3cccc(C(=O)N4CCN(C5CCCCC5)CC4)c3C2=O)CC1	none
O=C1c2ccccc2CC1(Cc1ccccc1)Cc1ccccc1	ERa SRC1 pot 279
Cc1nc2ccc(NC(=O)Cc3cccs3)cc2s1	ERa coact inh 62[fluorescence artefact?] (no result: sEH activator, sEH inh, Rev-RRE block)
O=C(NC1CCCCC1)NC1CC2CCC(C1)N2Cc1nnnn1Cc1ccc2c(c1)OCO2 (configuration not stated)	sEH inh 95
CCOC(=O)C1=C(CSc2nc(CC)c(C)cc2C#N)OC(N)=C(C#N)C1c1ccc(OC)cc1 (configuration not stated)	none
CN(C)CCOc1ncnc2c1oc1ccccc12	none
O=c1cc(CSc2nnnn2-c2ccccc2)nc(Nc2ccc(F)cc2)[nH]1	ERa SRC1 pot 373, ERa coact inh 53
O=C1CC(c2ccco2)CC(O)=C1C=Nc1ccc(Br)cc1 (configuration not stated)	none
Cc1cccc(C(=O)O/N=C2\CCS(=O)(=O)c3sccc32)c1	none (no result: ERa SRC1 pot, ERb SRC1 inh, ERa coact inh)
COC(=O)c1sccc1NC(=O)c1ccc(OC)c(OC)c1	none
Cc1ccc(S(=O)(=O)Cc2ccc(C(=O)NCc3ccc4c(c3)OCO4)o2)cc1	ERa coact inh 51
COc1ccc(C2=Nn3c(nnc3-c3ccccc3OC)SC2)cc1OC	none (no result: ERa SRC1 pot, ERb SRC1 inh, ERa coact inh)
CSCCC(NC(=O)c1ccco1)C(=O)OCC(=O)Nc1sccc1C#N (configuration not stated)	ERb SRC1 inh 54, ERa coact inh 56[fluorescence artefact?]
c1csc(-c2nn3c(C4COc5ccccc5O4)nnc3s2)c1 (configuration not stated)	none
CCN1C(=O)/C(=C2/Sc3ccc(OC)cc3N2C)SC1=Nc1ccc(C(C)=O)cc1	none
CC1(C)CC2CC(C)(CN2S(=O)(=O)c2cccc(N)c2)C1 (configuration not stated)	ERa SRC1 pot 237[fluorescence artefact?]
N#C/C(=C(/O)COC(=O)CCCNC(=O)c1ccc(Cl)cc1)c1nc2ccccc2[nH]1	ERa coact inh 52[fluorescence artefact?]
Oc1ccccc1NCC(O)Cn1ccc2ccccc21 (configuration not stated)	Rev-RRE block 63
Cc1cccc(NC(NC(=O)c2cccnc2)C(Cl)(Cl)Cl)c1 (configuration not stated)	none (no result: ERa SRC1 pot, ERb SRC1 inh, ERa coact inh)
Cc1ccsc1C(=O)OCC(=O)N1CC(=O)Nc2ccccc21	none
COc1ccc(-c2noc(CSc3nc(-c4ccccc4)cc(=O)[nH]3)n2)cc1	ERa SRC1 pot 241.6[fluorescence artefact?]
N#C/C(=C(/O)COC(=O)Cc1c[nH]c2ccccc12)c1nc2ccccc2[nH]1	none
COc1ccccc1NC(=O)C1=C(C)NC(SCC(=O)c2ccccc2)=C(C#N)C1c1ccco1 (configuration not stated)	ERa SRC1 pot 277.8[fluorescence artefact?]
O=c1oc2ccc3ccccc3c2cc1-c1nc2ccccc2o1	ERa coact inh 51[fluorescence artefact?]
COc1ccc(-c2nc(NC(=O)CSc3nnc4ccccn34)ns2)cc1	none (no result: ERa SRC1 pot, ERb SRC1 inh, ERa coact inh)
CCOC(=O)c1c(C)oc2c1c(C(c1ccccc1)N1CCOCC1)c(O)c1ccccc12 (configuration not stated)	none (no result: ERa SRC1 pot, ERb SRC1 inh, ERa coact inh)
Cc1ccccc1CS(=O)(=O)Cc1ccc(C(=O)NCCCN2CCCC2=O)o1	none
O=c1c2ccccc2[nH]c(=S)n1CC1CCCO1 (configuration not stated)	none
O=C(C1=C(O)C(=O)N(CCN2CCOCC2)C1c1ccncc1)c1ccco1 (configuration not stated)	none (no result: sEH activator, sEH inh)
COc1ccc(-c2nnc3n2N=C(c2cccc(Br)c2)CS3)cc1OC	ERa SRC1 pot 233 (no result: sEH activator, sEH inh, Rev-RRE block)
CCOc1ccc(S(=O)(=O)N2CCC(C(N)=O)CC2)c2ccccc12	none
CCOC(=O)c1ccc(NC(=O)CSc2nnc(-c3cccs3)n2C)cc1	none
CC1(C)CC(=O)C2=C(C1)N=c1s/c(=C/c3ccc(F)c(F)c3)c(=O)n1C2c1ccc(F)cc1 (configuration not stated)	sEH activator 37 (no result: ERa SRC1 pot, ERb SRC1 inh, ERa coact inh)
O=C(Cn1cc2c(n1)CCCCC2)NC1CCCCCC1	none (no result: sEH activator, sEH inh, Rev-RRE block)
O=C1NC(c2ccccn2)Nc2sc3c(c21)CCC3 (configuration not stated)	none
CC(=O)Nc1ccc(S(=O)(=O)NCCc2ccc(F)cc2)cc1	none (no result: sEH activator, sEH inh)
CCn1ncc(/C=N/O)c1C	none
O=C(Nc1cc(C(F)(F)F)ccc1N1CCCCC1)c1ccco1	ERa SRC1 pot 693[fluorescence artefact?]
O=c1c2c3nc4ccccc4nc3n(/N=C/c3ccco3)c2ncn1CCC1=CCCCC1	ERa coact inh 66[fluorescence artefact?] (no result: sEH activator, sEH inh, Rev-RRE block)

Screening results from PubChem BioAssay.
